The text below walks through data of ChEMBL document CHEMBL2413051, “Antibacterial activity of quinoxalines, quinazolines, and 1,5-naphthyridines” (2013).

Structures are written as SMILES. In brackets after ≈: the same amount, converted by molar mass. Activity calls are given as the source filed them.

In experiment [1] the target is T1, Cell division protein FtsZ (Staphylococcus aureus) (UniProt P0A031).
T1 sequence (whole entry): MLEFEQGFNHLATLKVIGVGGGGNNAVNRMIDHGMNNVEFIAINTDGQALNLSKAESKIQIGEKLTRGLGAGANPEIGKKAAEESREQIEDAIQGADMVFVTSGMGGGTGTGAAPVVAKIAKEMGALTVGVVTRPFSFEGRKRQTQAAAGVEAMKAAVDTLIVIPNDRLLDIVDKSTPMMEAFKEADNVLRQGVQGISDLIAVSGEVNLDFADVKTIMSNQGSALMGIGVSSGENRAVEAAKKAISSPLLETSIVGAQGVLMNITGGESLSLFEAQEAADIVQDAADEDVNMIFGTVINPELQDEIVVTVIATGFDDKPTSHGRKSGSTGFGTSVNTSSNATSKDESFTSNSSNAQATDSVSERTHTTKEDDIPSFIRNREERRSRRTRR
As to the kind of experiment: Stimulation of purified Staphylococcus aureus FtsZ polymerization at 40 ug/ml by microtiter plate based light-scattering assay in presence of 10 mM depolymerizing agent GDP.

Experiment [2] concerns Enterococcus faecalis. As to the kind of experiment: Ratio of MBC to MIC for vancomycin-resistant Enterococcus faecalis ATCC 51575. The class given is functional. Put shortly: (§1)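 Ratio of MBC to MIC, both in µg/mL. MIC was found by CLSI broth microdilution as the lowest concentration giving ≥90% growth inhibition. MBC was found by a previously described method. Per CLSI, a ratio of 1–2 is read as bactericidal and ≥8 as bacteriostatic.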

Experiment [3] relates to Staphylococcus aureus. As to the kind of experiment: Ratio of MBC to MIC for methicillin-resistant Staphylococcus aureus ATCC 33591. The class given is functional. The essentials: as §1
The test system of experiment [4] is Enterococcus faecalis. Kind of experiment: Bactericidal activity against vancomycin-resistant Enterococcus faecalis ATCC 51575. The class given is functional.
The test system of experiment [5] is Staphylococcus aureus. As to the kind of experiment: Ratio of MBC to MIC for methicillin-sensitive Staphylococcus aureus 8325-4. The class given is functional.
The test system of experiment [6] is Staphylococcus aureus. Kind of experiment: Bactericidal activity against methicillin-resistant Staphylococcus aureus ATCC 33591. The class given is functional.
The test system of experiment [7] is Enterococcus faecalis. As to the kind of experiment: microbe, parasite or virus in culture. The class given is functional. Conditions: ATCC 51575.
For experiment [8], the system named is Enterococcus faecalis. Kind of experiment: microbe, parasite or virus in culture. The class given is functional. Particulars: ATCC 19433.
Experiment [9] deals with Staphylococcus aureus. Kind of experiment: microbe, parasite or virus in culture. The class given is functional. Particulars: ATCC 33591.
The test system of experiment [10] is Staphylococcus aureus. As to the kind of experiment: microbe, parasite or virus in culture. The class given is functional. Particulars: 8325-4.
Experiment [11] has as its target T1, Cell division protein FtsZ (Staphylococcus aureus). Kind of experiment: Stimulation of purified Staphylococcus aureus FtsZ polymerization at 40 ug/ml by microtiter plate based light-scattering assay.
Experiment [12] concerns Staphylococcus aureus. As to the kind of experiment: Bactericidal activity against methicillin-sensitive Staphylococcus aureus 8325-4. The class given is functional. Put shortly:
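MBC against MSSA strain 8325-4, determined per a previously described method; paired MIC by CLSI broth microdilution, MIC being lowest concentration giving ≥90% growth inhibition.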

For experiment [13], the target named is T1, Cell division protein FtsZ (Staphylococcus aureus). Kind of experiment: Stimulation of purified Staphylococcus aureus FtsZ polymerization at 80 ug/ml by microtiter plate based light-scattering assay.

Usually MBC stands for the smallest concentration meeting the test's criterion for killing. A high value points to less potent killing. As to `CC(C)(C)c1cccc(-c2cnc3c(CNC(=N)N)cccc3n2)c1`, the outcome in experiment [1] and in [11] was Active. For the same compound, the Ratio in the experiment with Enterococcus faecalis [2] is 2; in the experiment on Staphylococcus aureus [3], 2; in the experiment with Staphylococcus aureus [5], 1. Further, the minimum bactericidal concentration (MBC) against Enterococcus faecalis [4] came to 32 µg/mL (≈ 96 µM); with Staphylococcus aureus [6], 8 µg/mL (≈ 24 µM); against Staphylococcus aureus [12], 4 µg/mL (≈ 12 µM). The MIC in the experiment with Enterococcus faecalis [7] was found to be 16 µg/mL (≈ 48 µM); with Enterococcus faecalis [8] it was 8 µg/mL (≈ 24 µM); in the experiment with Staphylococcus aureus [9], 4 µg/mL (≈ 12 µM); in the experiment with Staphylococcus aureus [10], 4 µg/mL (≈ 12 µM).
On to `CC(C)(C)c1ccc(-c2ncnc3c(CNC(=N)N)cccc23)cc1`, for which the outcome in experiment [1] and in experiment [13] was Active. Moreover, the Ratio in the experiment with Enterococcus faecalis [2] and in the experiment on Staphylococcus aureus [5] was 2 each time. For the same compound, the MBC in the experiment with Enterococcus faecalis [4] amounted to 64 µg/mL (≈ 192 µM); against Staphylococcus aureus [6], 16 µg/mL (≈ 48 µM); in the experiment with Staphylococcus aureus [12], 8 µg/mL (≈ 24 µM). Also, the MIC against Enterococcus faecalis [7] was 32 µg/mL (≈ 96 µM); against Enterococcus faecalis [8], 32 µg/mL (≈ 96 µM); in the experiment on Staphylococcus aureus [9], 8 µg/mL (≈ 24 µM); against Staphylococcus aureus [10], 4 µg/mL (≈ 12 µM).
For the compound `CC(C)(C)c1ccc(-c2cnc3c(CNC(=N)N)cccc3n2)cc1`, the outcome in experiment [1] and in [11] was Active. For the same compound, the Ratio is 1 in the experiment on Enterococcus faecalis [2], 2 in the experiment with Staphylococcus aureus [3] and 1 in the experiment with Staphylococcus aureus [5]. Moreover, the MBC in the experiment on Enterococcus faecalis [4] is 16 µg/mL (≈ 48 µM); against Staphylococcus aureus [6] it was 8 µg/mL (≈ 24 µM); in the experiment on Staphylococcus aureus [12], 4 µg/mL (≈ 12 µM). Moreover, the MIC against Enterococcus faecalis [7] worked out at 16 µg/mL (≈ 48 µM); in the experiment on Enterococcus faecalis [8], 8 µg/mL (≈ 24 µM); in the experiment with Staphylococcus aureus [9], 4 µg/mL (≈ 12 µM); against Staphylococcus aureus [10], 4 µg/mL (≈ 12 µM).
As to `CC(C)(C)c1ccc(-c2ccnc3c(CNC(=N)N)ccnc23)cc1`, the outcome in experiment [1] and in experiment [13] was Active. The Ratio was determined as 1 in the experiment with Enterococcus faecalis [2], 2 with Staphylococcus aureus [3] and 1 in the experiment with Staphylococcus aureus [5]. The minimal bactericidal concentration (MBC) amounted to 64 µg/mL (≈ 192 µM) against Enterococcus faecalis [4], 16 µg/mL (≈ 48 µM) in the experiment with Staphylococcus aureus [6] and 8 µg/mL (≈ 24 µM) with Staphylococcus aureus [12]. Also, the MIC in the experiment on Enterococcus faecalis [7] stood at 64 µg/mL (≈ 192 µM); with Enterococcus faecalis [8], 32 µg/mL (≈ 96 µM); in the experiment on Staphylococcus aureus [9], 8 µg/mL (≈ 24 µM); in the experiment with Staphylococcus aureus [10] it was 8 µg/mL (≈ 24 µM).
